Laboratory results as given in ChEMBL document CHEMBL4007402 (J Med Chem, 2017).

Assays:
[1] = biological target: T1, Tyrosine-protein kinase JAK3 (Homo sapiens) (UniProt P52333); test: Inhibition of recombinant TEL-fused JAK3 (unknown origin) expressed in mouse BAF3 cells assessed as growth inhibition after 72 hrs by CellTiter-Glo or CCK-8 assay; type: cell-based
T1 sequence (whole entry): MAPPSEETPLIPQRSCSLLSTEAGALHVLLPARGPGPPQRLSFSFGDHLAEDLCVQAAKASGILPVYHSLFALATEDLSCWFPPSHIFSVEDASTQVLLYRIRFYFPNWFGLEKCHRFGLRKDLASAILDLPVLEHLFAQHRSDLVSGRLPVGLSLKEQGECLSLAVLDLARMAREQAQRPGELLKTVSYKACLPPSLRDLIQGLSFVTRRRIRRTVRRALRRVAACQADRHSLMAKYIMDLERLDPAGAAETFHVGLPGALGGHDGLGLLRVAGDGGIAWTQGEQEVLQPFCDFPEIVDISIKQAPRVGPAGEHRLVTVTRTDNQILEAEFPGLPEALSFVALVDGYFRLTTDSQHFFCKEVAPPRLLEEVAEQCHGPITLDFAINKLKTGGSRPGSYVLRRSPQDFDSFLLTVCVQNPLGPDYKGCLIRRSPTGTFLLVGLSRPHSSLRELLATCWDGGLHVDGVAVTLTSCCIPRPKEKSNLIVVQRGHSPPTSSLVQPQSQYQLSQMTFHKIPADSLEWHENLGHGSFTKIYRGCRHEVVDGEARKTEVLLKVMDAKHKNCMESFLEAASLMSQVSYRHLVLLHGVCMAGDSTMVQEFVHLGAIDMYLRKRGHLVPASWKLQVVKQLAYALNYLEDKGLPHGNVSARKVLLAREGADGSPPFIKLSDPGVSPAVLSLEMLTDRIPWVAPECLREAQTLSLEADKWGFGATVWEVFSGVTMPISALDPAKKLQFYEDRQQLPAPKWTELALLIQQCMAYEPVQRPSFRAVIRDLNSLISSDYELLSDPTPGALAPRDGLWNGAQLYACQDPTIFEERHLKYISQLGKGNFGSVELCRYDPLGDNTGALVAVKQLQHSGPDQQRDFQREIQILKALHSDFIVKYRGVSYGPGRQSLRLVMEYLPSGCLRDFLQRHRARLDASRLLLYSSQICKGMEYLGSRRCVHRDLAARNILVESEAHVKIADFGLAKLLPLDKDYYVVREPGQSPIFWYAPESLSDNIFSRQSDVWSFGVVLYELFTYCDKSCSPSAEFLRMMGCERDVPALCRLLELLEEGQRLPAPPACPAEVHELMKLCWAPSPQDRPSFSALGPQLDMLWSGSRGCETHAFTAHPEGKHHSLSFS
How it was run: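 Isogenic murine BaF3 cells transformed with TEL-fused kinases, whose proliferation depends on the fused kinase, were used. Parental BaF3 cells served as the general selectivity counter-screen. The anti-proliferative read-out was reported as GI50.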

CWR22R = test: Growth inhibition of human 22Rv1 cells after 72 hrs by CellTiter-Glo or CCK-8 assay; type: functional; settings: 22Rv1, 72 h
[2] = AUC (0 to t) in Sprague-Dawley rat at 1 mg/kg, iv up to 8 hrs; type: ADME, organism-based; set-up: time < 8 hr, dose 1 mg/kg, route intravenous; settings: in vivo
How it was run: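 Sprague Dawley rats given a single i.v. dose of 1 mg/kg or an oral dose of 10 mg/kg. Plasma AUC(0-t), AUC(0-∞), MRT(0-t), T1/2, Tmax and Cmax were derived and reported as mean±SD.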

GI50 [1]: > 10 µM | AUC(0-t) at 8 h [2]: 1390 ng·h/mL
Structure (SMILES): C=CC(=O)Nc1cc(Nc2ncc(C(=O)Nc3cc(NC(=O)c4cc(OC)c(OC)c(OC)c4)ccc3C)c(NC)n2)ccc1C
GI50 (CWR22R): 3.45 µM
